PubChem BioAssay AID651783 (The Scripps Research Institute Molecular Screening Center, 2012)
In all, about 2,400 compounds went through this assay and about 2,000 (83%) were called active. So high a share suggests a set chosen from earlier hits. A selection follows. Unmarked numbers belong to inactive results.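 The calls were made as follows: active = activation above a cutoff set at the run's mean compound activation plus 3 SD (cut at about 39% in these data); inactive = the rest.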

target: Trace amine-associated receptor 1 (Homo sapiens) (UniProt Q96RJ0); test: human TAAR1 agonists, retest of hits, confirmation, Fluo-8 calcium fluorescence, CHO RD-HGA16 cells (AID 651783); conditions: CHO RD-HGA16 TAAR1, Fluo-8 calcium fluorescence; at 3 µM; active compounds read high; scaled: DMSO 0%, maximal phenethylamine 100%;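 also: promiscuous G-alpha-16 overexpression reroutes TAAR1 signalling from cAMP to calcium; peak fluorescence divided by basal pre-compound fluorescence per well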
Sequence (Q96RJ0 whole entry, looked up): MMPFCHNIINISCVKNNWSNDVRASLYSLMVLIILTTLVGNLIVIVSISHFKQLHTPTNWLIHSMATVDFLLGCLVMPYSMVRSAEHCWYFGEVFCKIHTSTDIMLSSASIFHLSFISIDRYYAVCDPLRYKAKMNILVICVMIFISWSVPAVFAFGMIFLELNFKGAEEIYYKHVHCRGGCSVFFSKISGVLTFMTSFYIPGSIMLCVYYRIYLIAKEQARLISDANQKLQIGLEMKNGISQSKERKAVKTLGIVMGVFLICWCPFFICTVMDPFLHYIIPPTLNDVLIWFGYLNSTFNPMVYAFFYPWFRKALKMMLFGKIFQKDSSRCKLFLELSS
Outline: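 Controls: DMSO (low) and PEA EC100 (high); system: RD-HGA16 CHO cells co-expressing hTAAR1 and promiscuous Gα16; times: Fluo-8 dye loading 75 min 37 °C, then 30 min room temperature; detection: kinetic Fluo-8 calcium fluorescence over 140 s after basal; evaluation: % activation from max-to-basal fluorescence ratio, DMSO-to-PEA scaled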

Compound	activation
O=C(c1noc2c1CCCC2)N1CCc2ccccc2C1	68% (active)
Cc1ccc(Sc2cc(N3CCOCC3)nc(-c3ccccc3)n2)cc1	19.1%
COc1ccc(OC)c(NC(=S)N2CCc3ccccc3C2)c1	87.5% (active)
OC(CNCCc1ccc(Cl)cc1Cl)COc1ccccc1 (centres undefined)	87.4% (active)
COc1ccc(C(=O)NC(=S)NNC(=O)CCc2ccccc2)cc1	115% (active)
NC(c1ccccc1)c1csc(NC(=O)Nc2cccc(C(F)(F)F)c2)n1 (centres undefined)	61.4% (active)
CCc1c(-c2ccccc2OC)ncn1CCc1ccccc1OC	82.6% (active)
O=C(Nc1ccncc1)Nc1ccc(F)cc1	83.6% (active)
O=C(Nc1ccccc1)Nc1nnc(COc2ccccc2F)s1	71.7% (active)
Cc1cc(C)c2cc(C#N)c(N3CCNCC3)nc2c1	90.6% (active)
O=C1C=C(c2ccc(Cl)cc2)C(=O)N1Nc1ccccc1	58.5% (active)
O=c1cnnc(Nc2ccccc2)[nH]1	80.2% (active)
CCCCCc1c(Cc2ccccc2)ncn1CCc1ccccc1OC	84.3% (active)
Cc1cccc(NC(=O)C(C)N2C(=O)C3C4CC(C(Br)C4Br)C3C2=O)c1 (centres undefined)	33.9%
S=C(NCCc1ccccc1)N1CCn2cccc2C1c1ccncc1 (centres undefined)	95% (active)
COc1cc(OC)c(-n2cc(-c3ccc(Cl)cc3)[nH]c2=O)cc1Cl	117% (active)
COc1cccc(N(CC(=O)N2CCc3ccccc3C2)S(C)(=O)=O)c1	63.4% (active)
O=C1CCCN2N=C(SCC(=O)Nc3ccc(Br)cc3)SC2=N1	55.6% (active)
CCOc1ccc(Br)cc1CSC(=N)N	73.8% (active)
COc1ccc(C(=O)NC(=S)NNC(=O)c2c(-c3ccccc3)noc2C)cc1	93% (active)
Cc1ccc(NC(=O)CCN2CCc3ccccc3C2)cc1	88.5% (active)
O=C(N[C@H](C(=O)N1CCC[C@H]1C(=O)NCCc1ccccc1Cl)c1ccccc1)c1ccccc1	83.6% (active)
CC(NC(=O)c1cc(-c2ccccc2)on1)c1ccccc1 (centres undefined)	66.5% (active)

Compound	activation
O=C(CSc1nc(-c2ccco2)cc(C(F)(F)F)n1)NCc1cccs1	-0.49%
COc1ccc(CC(N)c2csc(NC(=O)Cc3ccccc3)n2)cc1 (centres undefined)	57.8% (active)
Cc1ccc(Cl)cc1N1CCN(C(=O)c2cccc3c(=O)c(C)c(-c4ccccc4)oc23)CC1	113% (active)
Nc1c(C(=O)c2cccs2)sc2nsc(SCCN3CCCCC3)c12	85% (active)
CCC(c1nnnn1Cc1ccco1)N(CCc1ccccc1)Cc1cc2ccc(OC)cc2[nH]c1=O (centres undefined)	30.9%
NC(Cc1ccccc1)c1csc(Nc2cc(Oc3ccccc3)ncn2)n1 (centres undefined)	87% (active)
N#Cc1ccc(OCCCN2CCC(C(O)(c3ccccc3)c3ccccc3)CC2)c(F)c1	36.6%
O=C(/C=C/[C@H]1O[C@@H](n2cnc3c(NC(=O)c4ccccc4)ncnc32)[C@H](O)[C@@H]1O)NCc1ccccc1	0.79%
S=C(Nc1ccc(Br)cc1)NC1CCN(Cc2ccccc2)CC1	62.4% (active)
COc1cc(OC)cc(C(=O)N[C@H](C(=O)OCC(=O)NC(C)c2ccccc2)C(C)C)c1 (some centres undefined)	41.1% (active)
COc1ccc2c(c1)OC(O)(C(F)(F)C(F)F)CC2=O (centres undefined)	38.7% (active)
COc1ccc(Cl)cc1C(=O)NNC(=S)NC(=O)/C=C/c1ccco1	108% (active)
C[C@H](NC(=O)c1ccccc1)C(=O)OCC(=O)c1c[nH]c2ccccc12	79.6% (active)
c1ccc(Nc2nc(N3CCOCC3)c3ccccc3n2)cc1	93.8% (active)
COc1ccc(NC(=O)C(=O)NCC(c2ccco2)N2CCc3ccccc3C2)cc1 (centres undefined)	40.5% (active)
CCCCCc1c(-c2ccc(OC)c(OC)c2)ncn1CCc1ccccc1OC	98.3% (active)
O=[N+]([O-])c1cc(S(=O)(=O)NCCc2ccccn2)ccc1Cl	76.4% (active)
COC(=O)c1[nH]c2cccc(C)c2c1NC(=O)CN1CCCc2ccccc21	68.9% (active)
COc1ccc(C(=O)NNC(=S)NC(=O)c2ccccc2)cc1	127% (active)
O=C(NCCc1ccccc1)/C(=C\c1ccc([N+](=O)[O-])cc1)NC(=O)c1ccccc1	34.4%
Cc1ccccc1NC(=S)NC(=O)Cc1ccc(Cl)cc1	85.2% (active)
Cc1cc(=O)oc2c(C)c(OCC(=O)NCCN3CCOCC3)ccc12	2.28%
CC(=O)Nc1ccccc1Sc1ccc2c3c(cccc13)C(=O)N(c1ccc(C)cc1)C2=O	-2.82%

Compound	activation
Nc1c(NCCc2ccccc2)c2ccccc2oc1=O	70.5% (active)
CCCCc1c(-c2ccc(Cl)cc2)ncn1CCc1ccccc1OC	81% (active)
CCCCOc1ccc(CSC(=N)N)cc1[N+](=O)[O-]	48% (active)
O=C(O)C1C2C=CC(O2)C1C(=O)NCCc1cccc(Cl)c1 (centres undefined)	101% (active)
CCCCc1c(-c2ccc(Br)cc2)ncn1CCc1ccccc1OC	68.2% (active)
Cc1ccn2c(=O)c(C(=O)NCCC3=CCCCC3)c(O)nc2c1	106% (active)
Cc1ccccc1-c1nc(CS(=O)(=O)CC(=O)N2CCc3ccccc3C2)c(C)o1	68.7% (active)
S=C(NCCCc1cnc[nH]1)NCCCN(Cc1ccc(Cl)c(Cl)c1)c1ccc(Br)cn1	58% (active)
COc1cccc(-c2cnc(OC(C)(C)C)nc2OC(C)(C)C)c1	38.6% (active)
CCOC(=O)Cc1csc(NC(=O)Nc2ccccc2)n1	60.1% (active)
NC[C@H](Cc1ccccc1)NCCc1cc(C(F)(F)F)cc(C(F)(F)F)c1	55.9% (active)
Cc1ccc(S(=O)(=O)N(CC(=O)N2CCc3ccccc3C2)c2cccc(Cl)c2)cc1	56.1% (active)
COc1ccc(OC)c(C(c2nnnn2C(C)(C)C)N2CCc3ccccc3C2)c1 (centres undefined)	66.7% (active)
CCC(c1nnnn1Cc1ccco1)N(CCc1ccccc1)Cc1cc2cccc(C)c2[nH]c1=O (centres undefined)	50.2% (active)
CN(C)c1ccc(/C=C2\NC(=S)N(Cc3ccccc3)C2=O)cc1	51.1% (active)
COc1ccc(C(=O)CN2C(=O)NC(C)(c3ccc(C)cc3)C2=O)cc1OC (centres undefined)	46.6% (active)
CCCc1cc(C(=O)Nc2ccc(C(=O)OC)cc2)cs1	1.29%
CC(C)(C)CC(=O)Nc1nc(C(N)Cc2ccc(C(F)(F)F)cc2)cs1 (centres undefined)	99% (active)
CCCCCC(=O)NC(=S)NNC(=O)c1ccc([N+](=O)[O-])cc1	113% (active)
CCCCC(=O)NNC(=S)NC(=O)C(c1ccccc1)c1ccccc1	152% (active)
COCCCn1c(Cc2csc(Nc3cccc(Cl)c3)n2)nnc1SCC(=O)OC1CCCCC1	-1.89%
CN(C(=O)CN(CCO)CC(=O)N(C)C(C)(C)Cc1ccccc1)C(C)(C)Cc1ccccc1	101% (active)
O=C(NCCc1ccccc1)C(=O)NCC1OCCN1S(=O)(=O)c1cccs1 (centres undefined)	70.4% (active)

Compound	activation
O=Cc1c(NCCc2cccc(F)c2)c2ccccc2[nH]c1=O	78.3% (active)
Fc1ccc(NC(=S)N2CCc3[nH]c4ccccc4c3C2)cc1	32.8%
c1ccc(C2CNCc3c2ccc2ccccc32)cc1 (centres undefined)	88.2% (active)
CCCSc1nc2c(c(=O)n(C)c(=O)n2C)n1Cc1ccc(C)cc1	61% (active)
Cc1cc2nc3c(=O)[nH]c(=O)nc-3n(C[C@H](O)[C@H](O)[C@H](O)CO)c2cc1C	121% (active)
CCCn1c(O)c(CN2CCCC(C)C2)c(C)c(C#N)c1=O (centres undefined)	85% (active)
CC(Oc1ccc2ccccc2c1)C(=O)NNC(=S)NC(=O)c1ccco1 (centres undefined)	76% (active)
O=C(Nc1cccc(NC(=O)c2ccc(Br)cc2)c1)c1ccccc1	5.69%
c1ccc2c(c1)C(=NC1CCCCC1)NC2=NC1CCCCC1	90.4% (active)
c1ccc(-c2csc(N3CCc4ccccc4C3)n2)cc1	81.8% (active)
CCc1ccccc1S(=O)(=O)Cc1ccc(C(=O)NCCc2ccccc2)o1	78.3% (active)
Cc1ccc(O)c(NC(=S)NC(=O)COc2ccc(Br)cc2)c1	129% (active)
c1ccc2c(c1)OCC(CNc1ncnc3nc[nH]c13)O2 (centres undefined)	210% (active)
C#CCOc1ccc(/C=C2/C(=O)NN(c3ccccc3)C2=O)cc1OC	88% (active)
Nc1cc(OC(=O)c2ccccc2Br)nn1S(=O)(=O)c1ccccc1	59.1% (active)
NC(=O)C1=C[C@H](c2csc3ccccc23)C[C@H](OCc2ccc(CO)cc2)O1	58.4% (active)
CC(Oc1ccc(Cl)cc1)C(=O)OCC(=O)Nc1ncc(Cl)cc1Cl (centres undefined)	30.3%
CCN(CC)c1ccc2oc(=O)c(C)nc2c1	34.1%
CN(C)CCCN(C(=O)c1ccc(S(=O)(=O)N2CCCc3ccccc32)cc1)c1nc2ccc(F)cc2s1	62.2% (active)
O=C(Nc1ccc(F)cc1)Nc1nnc([C@H]2C[C@H](O)[C@@H](CO)O2)s1	52.9% (active)
COc1ccc2cc(-c3[nH]ncc3CNCCn3nc(C)cc3C)ccc2c1	57.6% (active)
Cc1c(CNCCc2ccccc2)c(C(=O)O)c(C)n1-c1ccccc1	88.8% (active)
CCCCCc1c(-c2cccc(Br)c2)ncn1CCc1ccccc1OC	37.5% (active)

Compound	activation
O=C(CCCN=C1NS(=O)(=O)c2ccccc21)OCC(=O)c1ccc(F)c(F)c1	83.8% (active)
Cc1onc(-c2ccccc2)c1C(=O)NNC(=S)NC(=O)c1ccc(F)cc1	127% (active)
Nc1cccc2c1C(=O)N(Cc1nnc(-c3ccccc3Br)o1)C2=O	100% (active)
CCCOc1ccc(-c2c(C(=O)N/N=C/c3ccco3)nnn2-c2nonc2N)cc1	73.1% (active)
CC(=O)Oc1ccc(Cn2c(C)c(C(=O)NCc3ccc(C#N)cc3)sc2=O)cc1	113% (active)
CN(C)CCCN(C(=O)c1ccc(S(=O)(=O)N2CCCCCC2)cc1)c1nc2ccc(Br)cc2s1	44% (active)
O=C(Nc1ccc(Cl)cc1)N1CCc2[nH]c3ccccc3c2C1	21.7%
Cn1c(=O)c(=O)n(C)c2cc(S(=O)(=O)NCCc3ccccc3)ccc21	98.3% (active)
O=C(COC(=O)Cc1ccccc1F)NCCc1ccccc1	73% (active)
CCCc1ccc(OCC(=O)NNC(=S)NC(=O)c2ccco2)cc1	93.8% (active)
CCCCCCCCCCOC(=O)Cn1c(COc2ccc(C)cc2)[n+](C)c2ccccc21	109% (active)
O=C1CCCC(O)=C1C=NCCc1ccccc1	74.5% (active)
CCC(C(=O)Nc1ccc(C(C)C)cc1)c1ccccc1 (centres undefined)	114% (active)
CCc1ccc(-c2nn(-c3ccccc3)cc2CSC(=N)N)cc1	58.1% (active)
O=C(NNC(=S)NC(=O)c1cn(-c2ccccc2)nc1-c1ccccc1)c1ccncc1	103% (active)
Nc1nonc1-n1nnc(C(=O)N/N=C/c2ccc(Cl)cc2)c1-c1ccc2c(c1)OCO2	142% (active)
O=C(Cc1ccc(Cl)cc1)NC(=S)Nc1ccccc1O	134% (active)
Oc1ccc2ccc3cccc[n+]3c2c1	60.5% (active)
COc1ccc(C(N)c2csc(NC(=O)Nc3cccc(C(F)(F)F)c3)n2)cc1 (centres undefined)	45.9% (active)
Nc1nnn(CC(=O)N/N=C/c2ccccc2)n1	61.6% (active)
CCCC1CCC(=NNC(=S)NCCc2ccccc2)CC1 (centres undefined)	73.7% (active)
CSc1nc(N)c(C#N)c(-c2ccccc2Cl)c1C#N	58.5% (active)
